Measured values from ChEMBL document CHEMBL4130550, “Antiproliferative Dimeric Aporphinoid Alkaloids from the Roots of Thalictrum cultratum” (J Nat Prod, 2017).
Activity calls are given as the source filed them. The calls are words filed in the database; no cut-off is given here.

Columns and labels:
[1] = tested on: HL-60; assay: Antiproliferative activity against human HL60 cells after 72 hrs by tryphan blue staining based hematocytometric method; format: functional, cell-based; conditions: HL-60, 72 h
Summary of the method: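 HL-60 (ATCC) in RPMI-1640 with 10% heat-inactivated FBS, 1 mM glutamine and penicillin/streptomycin, 37 °C, 5% CO2. Cells at 4.5 × 10^4 cells/mL are exposed to a concentration gradient (DMSO stock diluted in absolute EtOH) for 72 h. Trypan blue is added and total cells are counted on a hematocytometer. IC50 is the mean of three parallel experiments. Negative reference is 0.1% DMSO.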

[2] = tested on: PC-3; assay: Antiproliferative activity against human PC3 cells by MTT assay; format: functional, cell-based
Summary of the method: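 PC-3 (ATCC) in supplemented RPMI-1640 with 10% FBS at 37 °C, 5% CO2. Log-phase cells get graded concentrations in triplicate. MTT (5 mg/mL solution) is added for a further 4 h, then dissolved in DMSO and read at 490 nm. IC50 is from the average of three parallel experiments. Negative reference is 0.1% DMSO.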

[3] = tested on: HL-60; assay: Cell cycle arrest in human HL60 cells assessed as accumulation at G2 phase at 0.06 uM after 24 hrs by propidium iodide staining based flow cytometric method (reference value: 30.93%); format: functional
[4] = tested on: HL-60; assay: Cell cycle arrest in human HL60 cells assessed as accumulation at S phase at 0.06 uM after 24 hrs by propidium iodide staining based flow cytometric method (reference value: 25.75%); format: functional
[5] = tested on: HL-60; assay: Cell cycle arrest in human HL60 cells assessed as accumulation at G1 phase at 0.3 uM after 24 hrs by propidium iodide staining based flow cytometric method (reference value: 43.32%); format: functional
[6] = tested on: HL-60; assay: Cell cycle arrest in human HL60 cells assessed as accumulation at G2 phase at 0.3 uM after 24 hrs by propidium iodide staining based flow cytometric method (reference value: 30.93%); format: functional
[7] = tested on: HL-60; assay: Cell cycle arrest in human HL60 cells assessed as accumulation at G2 phase at 1.5 uM after 24 hrs by propidium iodide staining based flow cytometric method (reference value: 30.93%); format: functional
[8] = tested on: HL-60; assay: Cell cycle arrest in human HL60 cells assessed as accumulation at S phase at 1.5 uM after 24 hrs by propidium iodide staining based flow cytometric method (reference value: 25.75%); format: functional
[9] = tested on: HL-60; assay: Induction of morphological changes in human HL60 cells assessed as cell shrinkage at 0.06 to 1.5 uM after 24 hrs by Hoechst 33258 staining based fluorescence microscopic analysis; format: functional
[10] = tested on: HL-60; assay: Induction of apoptosis in human HL60 cells assessed as live cells at 0.06 uM after 24 hrs by Annexin-V-APC/7-AAD staining based flow cytometric method (reference value: 95.31%); format: functional
Summary of the method: (§1)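 HL-60 are seeded overnight in six-well plates, then treated in triplicate with 0.06, 0.3 or 1.5 μM, or untreated, for 24 h. Cells are washed in PBS and taken up in annexin V binding buffer. Annexin V-APC is added for 15 min in the dark at 25 °C, and 7-AAD just before flow cytometry. Early apoptosis is annexin V-APC only; late apoptosis is annexin V-APC/7-AAD.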

[11] = tested on: HL-60; assay: Induction of apoptosis in human HL60 cells assessed as late apoptotic cells at 0.06 uM after 24 hrs by Annexin-V-APC/7-AAD staining based flow cytometric method (reference value: 1.99%); format: functional; summary of the method: as §1
[12] = tested on: HL-60; assay: Induction of apoptosis in human HL60 cells assessed as necrotic cells at 0.06 uM after 24 hrs by Annexin-V-APC/7-AAD staining based flow cytometric method (reference value: 0.44%); format: functional; summary of the method: as §1
[13] = tested on: HL-60; assay: Induction of apoptosis in human HL60 cells assessed as late apoptotic cells at 0.3 uM after 24 hrs by Annexin-V-APC/7-AAD staining based flow cytometric method (reference value: 1.99%); format: functional; summary of the method: as §1
[14] = tested on: HL-60; assay: Induction of apoptosis in human HL60 cells assessed as necrotic cells at 0.3 uM after 24 hrs by Annexin-V-APC/7-AAD staining based flow cytometric method (reference value: 0.44%); format: functional; summary of the method: as §1
[15] = tested on: HL-60; assay: Induction of apoptosis in human HL60 cells assessed as live cells at 1.5 uM after 24 hrs by Annexin-V-APC/7-AAD staining based flow cytometric method (reference value: 95.31%); format: functional; summary of the method: as §1
[16] = tested on: HL-60; assay: Induction of apoptosis in human HL60 cells assessed as early apoptotic cells at 1.5 uM after 24 hrs by Annexin-V-APC/7-AAD staining based flow cytometric method (reference value: 2.26%); format: functional; summary of the method: as §1
[17] = tested on: HL-60; assay: Induction of apoptosis in human HL60 cells assessed as late apoptotic cells at 1.5 uM after 24 hrs by Annexin-V-APC/7-AAD staining based flow cytometric method (reference value: 1.99%); format: functional; summary of the method: as §1
[18] = tested on: HL-60; assay: Induction of apoptosis in human HL60 cells assessed as necrotic cells at 1.5 uM after 24 hrs by Annexin-V-APC/7-AAD staining based flow cytometric method (reference value: 0.44%); format: functional; summary of the method: as §1
[19] = tested on: HL-60; assay: Induction of apoptosis in human HL60 cells assessed as live cells at 1.5 uM after 24 hrs by Annexin-V-FITC/propidium iodide staining based flow cytometric method (reference value: 94.19%); format: functional
[20] = tested on: HL-60; assay: Induction of apoptosis in human HL60 cells assessed as early apoptotic cells at 1.5 uM after 24 hrs by Annexin-V-FITC/propidium iodide staining based flow cytometric method (reference value: 2.8%); format: functional
[21] = tested on: HL-60; assay: Induction of apoptosis in human HL60 cells assessed as late apoptotic cells at 1.5 uM after 24 hrs by Annexin-V-FITC/propidium iodide staining based flow cytometric method (reference value: 2.53%); format: functional
[22] = tested on: HL-60; assay: Induction of apoptosis in human HL60 cells assessed as necrotic cells at 1.5 uM after 24 hrs by Annexin-V-FITC/propidium iodide staining based flow cytometric method (reference value: 0.47%); format: functional
[23] = tested on: HL-60; assay: Induction of apoptosis in human HL60 cells assessed as necrotic cells at 1.5 uM after 48 hrs by Annexin-V-FITC/propidium iodide staining based flow cytometric method (reference value: 0.47%); format: functional
[24] = tested on: HL-60; assay: Induction of apoptosis in human HL60 cells assessed as live cells at 1.5 uM after 72 hrs by Annexin-V-FITC/propidium iodide staining based flow cytometric method (reference value: 94.19%); format: functional
[25] = tested on: HL-60; assay: Induction of apoptosis in human HL60 cells assessed as late apoptotic cells at 1.5 uM after 72 hrs by Annexin-V-FITC/propidium iodide staining based flow cytometric method (reference value: 2.53%); format: functional
[26] = tested on: HL-60; assay: Induction of apoptosis in human HL60 cells at 1.5 uM by Annexin-V-FITC/propidium iodide staining based flow cytometric method; format: functional, cell-based; conditions: TDE = time-dependent effect
[27] = tested on: HL-60; assay: Induction of mitochondrial membrane potential loss in human HL60 cells after 24 hrs by JC1 staining based flow cytometric method; format: functional, cell-based
[28] = tested on: HL-60; assay: Induction of mitochondrial membrane potential loss in human HL60 cells assessed as intact mitochondrial membrane potential at 0.3 uM after 24 hrs by JC1 staining based flow cytometric method (reference value: 99.42%); format: functional
[29] = tested on: HL-60; assay: Induction of mitochondrial membrane potential loss in human HL60 cells assessed as collapse of the mitochondrial membrane potential at 1.5 uM after 24 hrs by JC1 staining based flow cytometric method (reference value: 0.58%); format: functional

COc1cc2c(c(Oc3ccc(C[C@H]4c5cc(OC)c6c(c5CCN4C)OCO6)cc3)c1OC)C[C@H]1c3c(c(OC)c(OC)c(OC)c3-2)CCN1C
IC50 [1]: 1.08 µM
IC50 [2]: 5.59 µM
Activity [3]: 24.33%
Activity [4]: 31.66%
Activity [5]: 36.01%
Activity [6]: 21.47%
Activity [7]: 18.53%
Activity [8]: 48.45%
Activity [9]: Active
Activity [10]: 79.49%
Activity [11]: 8.18%
Activity [12]: 3.77%
Activity [13]: 6.3%
Activity [14]: 1.2%
Activity [15]: 35.77%
Activity [16]: 9%
Activity [17]: 47.95%
Activity [18]: 7.28%
Activity [19]: 76.15%
Activity [20]: 14.79%
Activity [21]: 8.92%
Activity [22]: 0.14%
Activity [23]: 0.57%
Activity [24]: 36.09%
Activity [25]: 31.66%
Activity [26]: Tde
Activity [27]: Dose-dependent effect
Activity [28]: 66.5%
Activity [29]: 59.1%
